Laboratory results: paper PMC10072273 (International Journal of Nanomedicine, 2023)
pIC50: −log10 of the molar value.

How the values were obtained:
K562 cells = assay: Cytotoxicity; type: cell-based; conditions: Homo sapiens, K562, 72 h, read-out: Antiproliferative activity IC50, K562 cells
Summary of the method: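 K562 cells were grown in RPMI-1640 with 10% heat-inactivated FBS and penicillin/streptomycin at 37°C, 5% CO2. Seeded at 8,000 cells/well, rested 24 h, then exposed 72 h to a concentration series. MTS reagent was added in phenol-red-free DMEM for 1 h at 37°C and absorbance read at 490 nm. Response was taken relative to control and IC50 fitted. Triplicates per experiment, 3–4 experiments.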

p62 = assay: mRNA expression; type: cell-based, human; conditions: RAJI cells, ibrutinib 15 µM, 24 h
Summary of the method: (§1)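 RAJI cells treated 24 h with test nanomaterial (347, 174, 84 µM) or reference BTK inhibitor (30, 15 µM). Total RNA extracted with TRIzol and 1 µg reverse-transcribed. qPCR run as 95°C 60 s, then 40 cycles of 95°C 15 s, primer-specific annealing 30 s, 72°C 30 s, with melt-curve check. Expression by 2−ΔΔCT vs HPRT1. ≥4 experiments, mean ± SD, ANOVA with Dunnett's test vs untreated.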

BTK = assay: mRNA expression; type: cell-based, human; conditions: RAJI cells, ibrutinib, 24 h
Summary of the method: as §1

TLR8 = assay: mRNA expression; type: cell-based, human; conditions: RAJI cells, 24 h
Summary of the method: as §1

NFAT = assay: mRNA expression; type: cell-based, human; conditions: RAJI cells, 24 h
Summary of the method: as §1

ARID3A = assay: mRNA expression; type: cell-based, human; conditions: RAJI cells, 30 µM ibrutinib, 24 h
Summary of the method: as §1

c-Myc = assay: Immunoblotting in RAJI cells after anti-IgM stimulation; type: cell-based, human; conditions: 20 µM ibrutinib, 24 h
Summary of the method: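 RAJI cells seeded at 500,000 per dish. Next day they were stimulated with anti-human IgM (12 µg/mL, 10 min), then the medium was replaced with test nanomaterial (347, 174 µM) or reference inhibitor (20 µM) for 24 h. Lysed on ice in RIPA with protease/phosphatase inhibitors and EDTA, then BCA-normalised SDS-PAGE onto nitrocellulose. Primary antibodies 1:1000 overnight at 4°C, loading controls 1:2000, HRP secondary, chemiluminescence, densitometry. 4–5 experiments.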

[1] = tested on: calcium levels in RAJI cells; assay: Calcium assay; type: cell-based, human; conditions: 24 h, HDGF 347 and 174 µM, ibrutinib 30 and 15 µM
Summary of the method: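 RAJI cells seeded at 40,000/well and held 24 h at 37°C. Medium was replaced with test nanomaterial (347, 174 µM) or reference BTK inhibitor (30, 15 µM) for 24 h. Cells were washed in cold PBS, loaded with Fluo-4 AM (5 µM, 30 min, 37°C), washed, and resuspended in serum-free, phenol-red-free DMEM. Fluorescence read at ex 485/em 520 nm. ≥3 experiments, mean ± SD, ANOVA with Dunnett's test vs untreated.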

C=CC(=O)N1CCC[C@@H](n2nc(-c3ccc(Oc4ccccc4)cc3)c3c(N)ncnc32)C1 [ibrutinib]
pIC50 (K562 cells): 6.07
Expression of p62 (p62): almost three-fold increase
BTK gene expression (BTK): increased
Expression of TLR8 (TLR8): significant decrease
Expression of NFAT (NFAT): significant decrease
Expression of ARID3A (ARID3A): almost two-fold downregulation
c-Myc protein expression (c-Myc): slight downregulation
Cellular calcium levels [1]: drop dramatically
